Measurements from ChEMBL document CHEMBL2346664, “Synthesis, characterization and in vitro anticancer evaluation of novel 1,2,4-triazolin-3-one derivatives” (2013).

Experiments:
Format in all cases: functional
CCRF-CEM = assay: Growth inhibition of human CCRF-CEM cells assessed as cell growth at 10 uM after 48 hrs by sulforhodamine B assay; settings: read-out: Activity
How it was run: (§1)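 NCI-60 primary screen at a single dose of 10^-5 M. Output is mean growth percent of treated cells relative to untreated controls, where values between 0 and 100 indicate growth inhibition and values below 0 indicate cytotoxicity. Cells were plated 24 h before drug, incubated 48 h at 37 °C, 5% CO2, and stained with SRB after TCA fixation. Suspension cells were fixed with 80% TCA (16% final).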

NCI-H23 = assay: Growth inhibition of human NCI-H23 cells assessed as cell growth at 10 uM after 48 hrs by sulforhodamine B assay; settings: NCI-H23, 48 h, read-out: Activity
How it was run: (§2)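 NCI-60 primary single-dose screen at 10^-5 M, 48 h continuous exposure. Adherent cells were fixed with cold TCA (10% final) and suspension cells with 16% final TCA, then stained with 0.4% SRB in 1% acetic acid. Bound dye was solubilized in 10 mM Tris base and read at 515 nm. Output is growth percent relative to untreated controls, and GI% is 100 minus growth percent.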

UACC-62 = assay: Growth inhibition of human UACC62 cells assessed as cell growth at 10 uM after 48 hrs by sulforhodamine B assay; settings: UACC-62, 48 h, read-out: Activity
How it was run: (§3)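 NCI-60 single-dose screen at 10^-5 M. Cells plated at 5,000–40,000/well by doubling time and grown 24 h at 37 °C, 5% CO2, then drug added from DMSO stock for 48 h continuous exposure. Adherent cells fixed with cold TCA (final 10%), suspension cells with 16% TCA. SRB stain read at 515 nm. Reported as growth percent relative to untreated controls and time-zero plates.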

NCI-H460 = assay: Growth inhibition of human NCI-H460 cells assessed as cell growth at 10 uM after 48 hrs by sulforhodamine B assay; settings: NCI-H460, 48 h; how it was run: as §3
K562 = assay: Growth inhibition of human K562 cells assessed as cell growth at 10 uM after 48 hrs by sulforhodamine B assay; settings: K562, 48 h, read-out: Activity; how it was run: as §2
UACC-257 = assay: Growth inhibition of human UACC257 cells assessed as cell growth at 10 uM after 48 hrs by sulforhodamine B assay; settings: UACC-257, 48 h, read-out: Activity; how it was run: as §3
RPMI-8226 = assay: Growth inhibition of human RPMI8226 cells assessed as cell growth at 10 uM after 48 hrs by sulforhodamine B assay; settings: RPMI-8226, 48 h, read-out: Activity; how it was run: as §3
A498 = assay: Growth inhibition of human A498 cells assessed as cell growth at 10 uM after 48 hrs by sulforhodamine B assay; settings: A498, 48 h, read-out: Activity; how it was run: as §1
U-251 = assay: Growth inhibition of human U251 cells assessed as cell growth at 10 uM after 48 hrs by sulforhodamine B assay; settings: U-251, 48 h, read-out: Activity; how it was run: as §3
DU-145 = assay: Growth inhibition of human DU145 cells assessed as cell growth at 10 uM after 48 hrs by sulforhodamine B assay; settings: DU-145, 48 h, read-out: Activity; how it was run: as §2
CAKI-1 = assay: Growth inhibition of human CAKI-1 cells assessed as cell growth at 10 uM after 48 hrs by sulforhodamine B assay; settings: CAKI-1, 48 h, read-out: Activity; how it was run: as §1
[1] = Growth inhibition of human NCI-ADR-RES cells assessed as cell growth at 10 uM after 48 hrs by sulforhodamine B assay; settings: read-out: Activity; how it was run: as §2
MCF7 = assay: Growth inhibition of human MCF7 cells assessed as cell growth at 10 uM after 48 hrs by sulforhodamine B assay; settings: MCF7, 48 h, read-out: Activity; how it was run: as §2
786-0 = assay: Growth inhibition of human 786-0 cells assessed as cell growth at 10 uM after 48 hrs by sulforhodamine B assay; settings: 786-0, 48 h, read-out: Activity; how it was run: as §1
TK-10 = assay: Growth inhibition of human TK10 cells assessed as cell growth at 10 uM after 48 hrs by sulforhodamine B assay; settings: TK-10, 48 h, read-out: Activity; how it was run: as §3
OVCAR-4 = assay: Growth inhibition of human OVCAR4 cells assessed as cell growth at 10 uM after 48 hrs by sulforhodamine B assay; settings: OVCAR-4, 48 h, read-out: Activity; how it was run: as §3
MDA-MB-468 = assay: Growth inhibition of human MDA-MB-468 cells assessed as cell growth at 10 uM after 48 hrs by sulforhodamine B assay; settings: MDA-MB-468, 48 h, read-out: Activity; how it was run: as §2
[2] = Growth inhibition of human Hs 578T cells assessed as cell growth at 10 uM after 48 hrs by sulforhodamine B assay; settings: read-out: Activity; how it was run: as §2
SK-OV-3 = assay: Growth inhibition of human SKOV3 cells assessed as cell growth at 10 uM after 48 hrs by sulforhodamine B assay; settings: SK-OV-3, 48 h, read-out: Activity; how it was run: as §3
NCI-H322M = assay: Growth inhibition of human NCI-H322M cells assessed as cell growth at 10 uM after 48 hrs by sulforhodamine B assay; settings: read-out: Activity; how it was run: as §3
MDA-MB-435 = assay: Growth inhibition of human MDA-MB-435 cells assessed as cell growth at 10 uM after 48 hrs by sulforhodamine B assay; settings: MDA-MB-435, 48 h, read-out: Activity; how it was run: as §2
COLO 205 = assay: Growth inhibition of human COLO205 cells assessed as cell growth at 10 uM after 48 hrs by sulforhodamine B assay; settings: COLO 205, 48 h, read-out: Activity; how it was run: as §2
SNB-75 = assay: Growth inhibition of human SNB75 cells assessed as cell growth at 10 uM after 48 hrs by sulforhodamine B assay; settings: SNB-75, 48 h, read-out: Activity; how it was run: as §3
A549 = assay: Growth inhibition of human A549 cells assessed as cell growth at 10 uM after 48 hrs by sulforhodamine B assay; settings: A549, 48 h, read-out: Activity; how it was run: as §1
SNB-19 = assay: Growth inhibition of human SNB19 cells assessed as cell growth at 10 uM after 48 hrs by sulforhodamine B assay; settings: SNB-19, 48 h, read-out: Activity; how it was run: as §3
HOP-62 = assay: Growth inhibition of human HOP62 cells assessed as cell growth at 10 uM after 48 hrs by sulforhodamine B assay; settings: HOP-62, 48 h, read-out: Activity; how it was run: as §2
MOLT-4 = assay: Growth inhibition of human MOLT4 cells assessed as cell growth at 10 uM after 48 hrs by sulforhodamine B assay; settings: MOLT-4, 48 h, read-out: Activity; how it was run: as §2
SK-MEL-28 = assay: Growth inhibition of human SK-MEL-28 cells assessed as cell growth at 10 uM after 48 hrs by sulforhodamine B assay; settings: SK-MEL-28, 48 h, read-out: Activity; how it was run: as §3
OVCAR-8 = assay: Growth inhibition of human OVCAR8 cells assessed as cell growth at 10 uM after 48 hrs by sulforhodamine B assay; settings: OVCAR-8, 48 h, read-out: Activity; how it was run: as §3
HOP-92 = assay: Growth inhibition of human HOP92 cells assessed as cell growth at 10 uM after 48 hrs by sulforhodamine B assay; settings: HOP-92, 48 h, read-out: Activity; how it was run: as §2

| SMILES | growth at 10 µM (CCRF-CEM) | growth at 10 µM (NCI-H23) | growth at 10 µM (UACC-62) | growth at 10 µM (K562) | growth at 10 µM (UACC-257) | growth at 10 µM (RPMI-8226) | growth at 10 µM (A498) | growth at 10 µM (U-251) | growth at 10 µM (DU-145) | growth at 10 µM (CAKI-1) | growth at 10 µM [1] | growth at 10 µM (MCF7) | growth at 10 µM (786-0) | growth at 10 µM (TK-10) | growth at 10 µM (OVCAR-4) | growth at 10 µM (MDA-MB-468) | growth at 10 µM [2] | growth at 10 µM (SK-OV-3) | growth at 10 µM (NCI-H322M) | growth at 10 µM (MDA-MB-435) | further results |
| --- | --- | --- | --- | --- | --- | --- | --- | --- | --- | --- | --- | --- | --- | --- | --- | --- | --- | --- | --- | --- | --- |
| Cc1nn(-c2ccc(Cl)cc2)c(=O)n1CCN1CCOCC1 | 63.2% | 64.5% | 82.8% | 70.1% | 73.4% | 83.1% | 105% | 42.9% | 78.5% | 72.4% | 75.9% | 73.4% | 59.4% | 64.4% | 93.4% | 90.3% | 42.7% | 42.8% | 92.2% | 84.9% | growth at 10 µM (NCI-H460; read-out: Activity): 41.8%; growth at 10 µM (COLO 205): 107%; growth at 10 µM (SNB-75): 7.65%; growth at 10 µM (A549): 56.4%; growth at 10 µM (SNB-19): 58.7%; growth at 10 µM (HOP-62): 33.8%; growth at 10 µM (MOLT-4): 90.9%; growth at 10 µM (SK-MEL-28): 92.9%; growth at 10 µM (OVCAR-8): 116%; growth at 10 µM (HOP-92): 30.1% |
| Cc1cc(=O)oc2cc(OCCn3c(C)nn(-c4ccc(Cl)cc4)c3=O)ccc12 | 13.4% | 45.8% | 43.3% | 16.3% | 22.5% | 31% | 25.7% | 31.4% | 21.6% | 19.5% | 24.7% | 15.8% | 32.9% | 59.6% | 67.1% | 16.1% | 34.8% | 41.1% | 58.7% | -38.5% | inhibition of growth at 10 µM (NCI-H460; read-out: GI): 17.2%; growth at 10 µM (COLO 205): 10.6%; growth at 10 µM (SNB-75): 20.4%; growth at 10 µM (A549): 30.2%; growth at 10 µM (SNB-19): 54.5%; growth at 10 µM (HOP-62): 27.4%; growth at 10 µM (MOLT-4): 37.6%; growth at 10 µM (SK-MEL-28): 40.8%; growth at 10 µM (OVCAR-8): 17.7%; growth at 10 µM (HOP-92): 47.4% |
